{"data": "Measurements of several laboratories", "target": "Megakaryocyte-associated tyrosine-protein kinase (MATK, Homo sapiens, UniProt P42679)", "Sequence (P42679 1-507, as in one of the studies)": "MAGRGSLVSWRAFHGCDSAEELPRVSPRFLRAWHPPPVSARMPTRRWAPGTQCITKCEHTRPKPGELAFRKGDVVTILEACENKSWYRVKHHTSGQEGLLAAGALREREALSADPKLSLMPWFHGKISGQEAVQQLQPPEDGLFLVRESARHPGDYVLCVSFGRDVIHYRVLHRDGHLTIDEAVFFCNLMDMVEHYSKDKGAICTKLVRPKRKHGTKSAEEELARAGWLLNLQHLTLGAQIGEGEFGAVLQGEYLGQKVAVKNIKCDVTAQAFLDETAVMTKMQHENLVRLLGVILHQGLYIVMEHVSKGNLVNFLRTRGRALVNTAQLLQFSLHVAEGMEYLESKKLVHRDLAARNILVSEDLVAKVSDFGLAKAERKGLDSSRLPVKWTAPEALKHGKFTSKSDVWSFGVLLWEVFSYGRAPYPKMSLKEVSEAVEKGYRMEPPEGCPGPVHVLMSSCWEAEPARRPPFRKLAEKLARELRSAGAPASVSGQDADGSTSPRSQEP", "note": "Each line is one published result; the experiments were not run side by side."}
{"Structure (SMILES)": "O=C(c1ccc(Nc2nccc(-c3cc4ccccc4s3)n2)cc1)N1CCC(N2CCCC2)CC1", "effect on": "binding", "method": "competition with immobilised ligand", "concentration": "1 µM", "remaining binding": "67%"}
{"Structure (SMILES)": "Nc1ncc2c(n1)-c1c([nH]c3ccc(C#CC4CC4)cc13)CCCC2", "effect on": "binding", "method": "competition with immobilised ligand", "concentration": "1 µM", "remaining binding": "100%"}
{"Structure (SMILES)": "N[C@H]1CCN(c2nccc(-c3cnn4ncccc34)n2)C1", "effect on": "binding", "concentration": "1 µM", "remaining binding": "100%"}
{"Structure (SMILES)": "NS(=O)(=O)c1cc(NC(=O)Cc2ccccc2)ccc1Oc1cccc(Cl)c1", "effect on": "cell-free assay", "method": "competition with immobilised ligand", "concentration": "1 µM", "remaining binding": "68%"}
{"Structure (SMILES)": "CN(C)c1nccc(-c2cnn3ncccc23)n1", "effect on": "binding", "concentration": "1 µM", "remaining binding": "100%"}
{"Structure (SMILES)": "C=CC(=O)N1CCC(C(=O)NCC(=O)N2CCN(c3nc(-c4cnc(N)nc4C(F)F)nc(N4CCOCC4)n3)CC2)CC1", "effect on": "binding", "method": "competition with immobilised ligand", "concentration": "1 µM", "remaining binding": "78%"}
{"Structure (SMILES)": "CN(c1nccc(-c2cnn3ncccc23)n1)C1CC1", "effect on": "binding", "concentration": "1 µM", "remaining binding": "100%"}
{"Structure (SMILES)": "Cc1cc(NC(=O)c2cccc(S(F)(F)(F)(F)F)c2)cc(-n2ccn3nc(-c4cccnc4)cc23)c1", "effect on": "cell-free assay", "method": "competition with immobilised ligand", "concentration": "1 µM", "remaining binding": "100%"}
{"Structure (SMILES)": "CNC(=O)[C@@H]1CC[C@@H](n2c(-c3ccc4cnccc4c3)nc3ccc(C(=O)NCc4cccc(C(N)=O)c4)cc32)C1", "effect on": "binding", "method": "competition with immobilised ligand", "concentration": "1 µM", "remaining binding": "100%"}
{"Structure (SMILES)": "CCCOc1ccc([C@@H]2[C@@H](C(=O)O)[C@H](c3ccc4c(c3)OCO4)CN2CC(=O)Nc2c(CC)cccc2CC)cc1", "effect on": "cell-free assay", "method": "competition with immobilised ligand", "concentration": "1 µM", "remaining binding": "90%"}
{"Structure (SMILES)": "O=C(Nc1c[nH]nc1C(=O)NC1CCNCC1)c1cc(F)cc(F)c1", "effect on": "binding", "method": "competition with immobilised ligand", "concentration": "1 µM", "remaining binding": "84%"}
{"Structure (SMILES)": "COc1cnc(Nc2cccc(S(N)(=O)=O)c2)nc1N1CCN(c2ccccc2)C(=O)C1", "effect on": "binding", "method": "competition with immobilised ligand", "concentration": "1 µM", "remaining binding": "79%"}
{"Structure (SMILES)": "F[C@@H]1CCN(c2nccc(-c3cnn4ncccc34)n2)C1", "effect on": "binding", "concentration": "1 µM", "remaining binding": "80%"}
{"Structure (SMILES)": "O=C1CCc2cc(Nc3cc(OC4CCOCC4)c([N+](=O)[O-])cc3Cl)ccc2N1", "effect on": "cell-free assay", "method": "competition with immobilised ligand", "concentration": "1 µM", "remaining binding": "100%"}
{"Structure (SMILES)": "O=C(NCCCN1CCOCC1)c1ccc(Nc2ncc(Cl)c(-c3ccc(Cl)s3)n2)cc1", "effect on": "binding", "method": "competition with immobilised ligand", "concentration": "1 µM", "remaining binding": "48%"}
{"Structure (SMILES)": "c1cnn2ncc(-c3ccnc(N4CCC45COC5)n3)c2c1", "effect on": "binding", "concentration": "1 µM", "remaining binding": "87%"}
{"Structure (SMILES)": "O=C(Nc1cnc(Oc2ccc(F)cc2)nc1)N1CCc2ncccc2[C@@H]1c1ccc(F)cc1", "effect on": "cell-free assay", "method": "competition with immobilised ligand", "concentration": "1 µM", "remaining binding": "80%"}
{"Structure (SMILES)": "COc1ncc2cc3ccccc3nc2c1C#N", "effect on": "cell-free assay", "method": "competition with immobilised ligand", "concentration": "5 µM", "remaining binding": "100%"}
{"Structure (SMILES)": "Cc1cnc(Nc2ccc(C(=O)N3CCC(N4CCCC4)CC3)cc2)nc1-c1cc2ccccc2s1", "effect on": "binding", "method": "competition with immobilised ligand", "concentration": "1 µM", "remaining binding": "30%"}
{"Structure (SMILES)": "CC1CCCN1c1nccc(-c2cnn3ncccc23)n1 (stereo not drawn)", "effect on": "binding", "concentration": "1 µM", "remaining binding": "100%"}
{"Structure (SMILES)": "O=C(N[C@H]1CCCCC/C=C\\C2C[C@@]2(C(=O)O)NC(=O)[C@@H]2C[C@@H](Oc3ccncc3)CN2C1=O)OC1CCCC1 (stereo partly drawn)", "effect on": "binding", "method": "competition with immobilised ligand", "concentration": "1 µM", "remaining binding": "41%"}
